Key:
[1] = molecular target: T1, Multidrug resistance-associated protein 1 (Homo sapiens, UniProt P33527); assay: Inhibition of MRP1 (unknown origin)
[2] = molecular target: T2, ATP-dependent translocase ABCB1 (Homo sapiens, UniProt P08183); assay: Inhibition of P-gp (unknown origin)
[3] = molecular target: T2, ATP-dependent translocase ABCB1; assay: Inhibition of P-gp (unknown origin) incubated for 30 mins by calcein AM analysis
How it was run: (§1)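 A2780/ADR cells (doxorubicin-selected, P-gp overexpressing), about 30,000 per well in Krebs-HEPES buffer pH 7.4, incubated 30 min at 37 °C with compound (100 nM–100 µM added solutions). Calcein AM (3.125 µM solution added) then fluorescence read every 60 s at 37 °C, ex 485/em 520 nm; slope over minutes 5–30 plotted vs log concentration. Cyclosporine A 10 µM = 100% inhibition, buffer = 0%.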

[4] = molecular target: T1, Multidrug resistance-associated protein 1; assay: Inhibition of MRP1 in human NCI-H69AR cells incubated for 180 mins in presence of daunorubicin by flow cytometry analysis; type: cell-based
How it was run: (§2)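 H69AR cells (doxorubicin-selected small cell lung cancer, RPMI-1640/20% FBS), about 60,000 per well, preincubated 15 min with compound (100 nM–100 µM added solutions, in unsupplemented medium), then daunorubicin (30 µM solution added); steady state after 180 min, 37 °C, 5% CO2. Cells resuspended; flow cytometry, 488 nm excitation, FL3 (≥670 nm). Reference inhibitor 75 at 10 µM = 100%; Imax relative to it.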

[5] = molecular target: T3, Broad substrate specificity ATP-binding cassette transporter ABCG2 (Homo sapiens, UniProt Q9UNQ0); assay: Inhibition of BCRP (unknown origin) expressed in dog MDCK-II cells using pheophorbide A as substrate preincubated for 20 mins followed by substrate addition and measured after 120 mins by flow cytometry analysis; type: cell-based
T3 sequence (Q9UNQ0 whole entry): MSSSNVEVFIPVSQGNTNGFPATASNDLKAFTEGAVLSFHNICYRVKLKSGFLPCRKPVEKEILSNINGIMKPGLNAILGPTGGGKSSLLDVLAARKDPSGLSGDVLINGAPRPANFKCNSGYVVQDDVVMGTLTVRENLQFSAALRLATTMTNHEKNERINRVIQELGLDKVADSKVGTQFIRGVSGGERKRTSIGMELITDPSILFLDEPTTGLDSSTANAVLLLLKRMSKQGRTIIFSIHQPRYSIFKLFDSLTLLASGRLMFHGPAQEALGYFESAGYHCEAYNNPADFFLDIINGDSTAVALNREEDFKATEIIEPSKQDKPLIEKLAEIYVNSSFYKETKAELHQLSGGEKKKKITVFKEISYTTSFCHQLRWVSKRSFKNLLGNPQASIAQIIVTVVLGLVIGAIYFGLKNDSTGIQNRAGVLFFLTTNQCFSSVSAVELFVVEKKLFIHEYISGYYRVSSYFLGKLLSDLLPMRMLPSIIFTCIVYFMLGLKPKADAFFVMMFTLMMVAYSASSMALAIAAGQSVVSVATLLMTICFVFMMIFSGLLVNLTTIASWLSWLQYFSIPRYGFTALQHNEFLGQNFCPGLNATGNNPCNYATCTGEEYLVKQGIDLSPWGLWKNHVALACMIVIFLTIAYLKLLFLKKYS
How it was run: (§3)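 MDCK II cells transfected with human wild-type BCRP cDNA C-terminally fused to GFP, grown in DMEM/10% FBS. About 45,000 cells per well preincubated 20 min at 37 °C, 5% CO2 with compound (100 nM–100 µM added solutions), then pheophorbide A (5 µM solution added) for 120 min to steady state. Resuspended; flow cytometry, 488 nm excitation, FL3 (≥670 nm); GFP in FL1. Reference inhibitor 24 at 10 µM = 100%.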

P-gp (ABCB1) [6] = molecular target: T4, P-gp (ABCB1) (Homo sapiens, UniProt P08183); assay: Inhibition of P-gp (unknown origin) at 10 uM incubated for 30 mins by calcein AM analysis relative to control; conditions: probe calcein AM; how it was run: as §1
T4 sequence (P08183 whole entry): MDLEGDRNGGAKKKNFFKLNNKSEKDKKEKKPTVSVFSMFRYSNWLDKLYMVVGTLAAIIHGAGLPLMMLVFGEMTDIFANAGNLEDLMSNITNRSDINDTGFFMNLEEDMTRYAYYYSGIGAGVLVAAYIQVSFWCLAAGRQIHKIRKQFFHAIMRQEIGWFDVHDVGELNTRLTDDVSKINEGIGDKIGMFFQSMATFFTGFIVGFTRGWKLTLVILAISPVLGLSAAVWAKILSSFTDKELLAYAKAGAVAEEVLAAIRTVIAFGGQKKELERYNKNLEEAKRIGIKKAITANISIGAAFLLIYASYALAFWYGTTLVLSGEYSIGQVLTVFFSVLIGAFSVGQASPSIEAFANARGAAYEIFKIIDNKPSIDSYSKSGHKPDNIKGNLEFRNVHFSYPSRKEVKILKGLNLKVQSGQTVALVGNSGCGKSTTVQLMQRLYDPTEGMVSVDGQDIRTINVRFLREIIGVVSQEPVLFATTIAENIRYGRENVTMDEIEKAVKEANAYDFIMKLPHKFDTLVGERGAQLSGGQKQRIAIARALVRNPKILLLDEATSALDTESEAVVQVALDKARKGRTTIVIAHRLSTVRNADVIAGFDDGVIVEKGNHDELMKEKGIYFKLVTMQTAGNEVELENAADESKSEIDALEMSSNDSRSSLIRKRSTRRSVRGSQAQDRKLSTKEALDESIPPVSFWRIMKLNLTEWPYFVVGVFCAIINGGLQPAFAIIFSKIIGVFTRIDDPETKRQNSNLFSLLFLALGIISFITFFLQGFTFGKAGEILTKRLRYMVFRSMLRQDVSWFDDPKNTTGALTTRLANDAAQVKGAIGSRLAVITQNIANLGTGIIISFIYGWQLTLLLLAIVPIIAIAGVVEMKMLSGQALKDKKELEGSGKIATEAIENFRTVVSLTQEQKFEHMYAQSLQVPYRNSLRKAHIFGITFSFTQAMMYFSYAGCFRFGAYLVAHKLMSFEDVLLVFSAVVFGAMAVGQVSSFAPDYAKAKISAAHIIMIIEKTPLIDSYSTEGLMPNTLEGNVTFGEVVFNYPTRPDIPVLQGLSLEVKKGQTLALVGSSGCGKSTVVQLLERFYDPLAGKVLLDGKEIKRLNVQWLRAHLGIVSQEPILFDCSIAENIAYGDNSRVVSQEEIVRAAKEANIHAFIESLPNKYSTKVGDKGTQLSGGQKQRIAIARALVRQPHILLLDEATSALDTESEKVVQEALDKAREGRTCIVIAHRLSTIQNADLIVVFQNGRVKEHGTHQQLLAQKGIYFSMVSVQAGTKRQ

MRP1 [7] = molecular target: T5, MRP1 (Homo sapiens, UniProt P33527); assay: Inhibition of MRP1 in human NCI-H69AR cells at 10 uM incubated for 180 mins in presence of daunorubicin by flow cytometry analysis relative to control; type: cell-based; conditions: probe daunorubicin; how it was run: as §2
T5 sequence (P33527 whole entry): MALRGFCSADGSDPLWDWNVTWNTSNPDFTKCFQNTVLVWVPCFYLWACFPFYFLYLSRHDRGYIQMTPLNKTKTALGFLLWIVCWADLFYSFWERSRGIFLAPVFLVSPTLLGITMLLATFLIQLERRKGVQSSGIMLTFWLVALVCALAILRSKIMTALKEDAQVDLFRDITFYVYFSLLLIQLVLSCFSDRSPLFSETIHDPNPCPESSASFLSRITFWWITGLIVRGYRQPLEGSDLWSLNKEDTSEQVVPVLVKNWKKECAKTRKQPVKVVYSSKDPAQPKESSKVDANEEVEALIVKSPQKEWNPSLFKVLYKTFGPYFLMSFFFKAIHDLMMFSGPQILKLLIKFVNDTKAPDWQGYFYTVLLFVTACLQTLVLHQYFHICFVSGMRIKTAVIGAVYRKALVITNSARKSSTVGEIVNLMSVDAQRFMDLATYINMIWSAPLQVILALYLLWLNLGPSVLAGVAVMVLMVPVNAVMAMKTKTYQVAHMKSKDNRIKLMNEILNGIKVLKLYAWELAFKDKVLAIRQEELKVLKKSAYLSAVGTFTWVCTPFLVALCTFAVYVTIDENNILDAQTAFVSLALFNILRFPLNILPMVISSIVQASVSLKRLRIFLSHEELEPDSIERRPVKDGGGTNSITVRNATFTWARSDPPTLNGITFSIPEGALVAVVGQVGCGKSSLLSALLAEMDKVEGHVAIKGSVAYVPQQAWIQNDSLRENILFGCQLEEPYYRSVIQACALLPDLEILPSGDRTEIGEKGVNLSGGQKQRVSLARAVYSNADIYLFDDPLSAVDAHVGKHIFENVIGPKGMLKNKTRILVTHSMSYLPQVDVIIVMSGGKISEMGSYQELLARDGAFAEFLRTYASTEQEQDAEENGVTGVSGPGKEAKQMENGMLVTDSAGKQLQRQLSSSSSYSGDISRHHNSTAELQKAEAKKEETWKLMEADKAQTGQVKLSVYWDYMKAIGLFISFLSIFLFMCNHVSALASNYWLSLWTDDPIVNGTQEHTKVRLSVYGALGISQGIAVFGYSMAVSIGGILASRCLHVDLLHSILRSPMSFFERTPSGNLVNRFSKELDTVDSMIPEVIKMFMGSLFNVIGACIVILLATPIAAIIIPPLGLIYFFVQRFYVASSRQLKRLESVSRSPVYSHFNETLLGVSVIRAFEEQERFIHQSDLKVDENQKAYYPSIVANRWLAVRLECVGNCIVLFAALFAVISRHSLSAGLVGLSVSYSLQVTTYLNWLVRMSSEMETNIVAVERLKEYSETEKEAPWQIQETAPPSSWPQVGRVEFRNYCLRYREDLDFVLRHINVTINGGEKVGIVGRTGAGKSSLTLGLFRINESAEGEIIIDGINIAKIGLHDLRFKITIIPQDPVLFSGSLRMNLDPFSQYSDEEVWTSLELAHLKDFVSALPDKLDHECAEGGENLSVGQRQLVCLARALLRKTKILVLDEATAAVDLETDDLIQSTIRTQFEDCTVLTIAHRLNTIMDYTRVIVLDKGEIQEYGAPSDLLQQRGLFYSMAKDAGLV

BCRP (ABCG2) [8] = molecular target: T6, BCRP (ABCG2) (Homo sapiens, UniProt Q9UNQ0); assay: Inhibition of BCRP (unknown origin) expressed in dog MDCK-II cells at 10 uM using pheophorbide A as substrate preincubated for 20 mins followed by substrate addition and measured after 120 mins by flow cytometry analysis relative to control; type: cell-based; conditions: probe pheophorbide A; how it was run: as §3
T6 sequence (Q9UNQ0 whole entry): T3 sequence (Q9UNQ0 whole entry)

P-gp (ABCB1) [9] = molecular target: T4, P-gp (ABCB1); assay: Inhibition of P-gp (unknown origin) expressed in dog MDCK-MDR1cells assessed as maximum inhibition at 10 uM by calcein AM accumulation assay relative to control; type: cell-based; conditions: MDCK-MDR1 cells, probe calcein AM
MRP1 [10] = molecular target: T5, MRP1; assay: Inhibition of MRP1 in human NCI-H69AR cells assessed as maximum inhibition at 10 uM incubated for 180 mins in presence of daunorubicin by flow cytometry analysis relative to control; type: cell-based; conditions: probe daunorubicin; how it was run: as §2
[11] = molecular target: T3, Broad substrate specificity ATP-binding cassette transporter ABCG2; assay: Inhibition of BCRP (unknown origin) expressed in MDCK cells assessed as increase in Hoechst 33342 accumulation incubated for 30 mins by Hoechst 33342 dye based fluorescence assay; type: cell-based
[12] = molecular target: T1, Multidrug resistance-associated protein 1; assay: Inhibition of human MRP1 expressed in human MDR cells measured for 2 hrs; type: cell-based
[13] = molecular target: T3, Broad substrate specificity ATP-binding cassette transporter ABCG2; assay: Inhibition of BCRP (unknown origin)
How it was run: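 Pheophorbide A accumulation in MDCK II cells transfected with human wild-type BCRP cDNA C-terminally linked to GFP, ~45,000 cells/well. Compound (100 nM–100 µM) preincubated 20 min at 37 °C, 5% CO2. Pheophorbide A stock 5 µM added, then 120 min to steady state. Flow cytometry read-out: FL3 (≥670 nm, 488 nm excitation).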

[14] = molecular target: T1, Multidrug resistance-associated protein 1; assay: Inhibition of MRP1 (unknown origin) measured for 2 hrs
P-gp (ABCB1) [15] = molecular target: T4, P-gp (ABCB1); assay: Inhibition of P-gp (unknown origin) expressed in dog MDCK-MDR1cells assessed as maximum inhibition by calcein AM accumulation assay relative to control; type: cell-based; conditions: MDCK-MDR1 cells, probe calcein AM, read-out: Imax
MRP1 [16] = molecular target: T5, MRP1; assay: Inhibition of MRP1 in human NCI-H69AR cells assessed as maximum inhibition incubated for 180 mins in presence of daunorubicin by flow cytometry analysis relative to control; type: cell-based; conditions: probe daunorubicin, read-out: Imax; how it was run: as §2
BCRP (ABCG2) [17] = molecular target: T6, BCRP (ABCG2); assay: Inhibition of BCRP (unknown origin) expressed in dog MDCK-II cells assessed as maximum inhibition using pheophorbide A as substrate preincubated for 20 mins followed by substrate addition and measured after 120 mins by flow cytometry analysis relative to control; type: cell-based; conditions: probe pheophorbide A, time 140 min, read-out: Imax; how it was run: as §3
[18] = molecular target: T3, Broad substrate specificity ATP-binding cassette transporter ABCG2; assay: Inhibition of BCRP (unknown origin) expressed in MDCK cells assessed as increase in Hoechst 33342 accumulation incubated for 60 mins by Hoechst 33342 dye based fluorescence assay; type: cell-based
[19] = Inhibition of cell growth in SN-38 resistant dog MDCK-II-BCRP cells expressing BCRP measured for 72 hrs by MTT assay; type: functional; conditions: Canis lupus familiaris
How it was run: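 Reversal assay: resistant lines (A2780/ADR, H69AR, MDCK II BCRP) and parental lines seeded as for MTT assay with modulator solutions of 1, 10 and 100 µM added (final 0.1, 1, 10 µM) and daunorubicin (P-gp, MRP1) or SN-38 (BCRP) at final 10 nM–10 µM. 72 h, MTT read-out; GI50 by variable-slope fit. Resistance factor = resistant/sensitive GI50; potentiation factor = GI50 without/with modulator.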

[20] = Inhibition of SN-38 sensitive dog MDCK-II-BCRP cells expressing BCRP measured for 72 hrs by MTT assay; type: functional; conditions: Canis lupus familiaris

T1 sequence (P33527 whole entry): as above
T2 sequence (P08183 whole entry): as the sequence (P08183 whole entry) above

SMILES	IC50 [2] [nM]	IC50 [3] [nM]	IC50 [4] [nM]	IC50 [5] [nM]	inhibition at 0.5 h, 10 µM (P-gp (ABCB1) [6]) [%]	inhibition at 3 h, 10 µM (MRP1 [7]) [%]	inhibition at 2 h, 10 µM (BCRP (ABCG2) [8]) [%]	inhibition at 10 µM (P-gp (ABCB1) [9]) [%]	inhibition at 3 h, 10 µM (MRP1 [10]) [%]	further results
COc1cc(N(C)C(=O)Cc2cccc(-n3c(=O)c4c(C)onc4c4c(Cl)cccc43)c2)cc(OC)c1OC	1330	–	–	–	–	–	–	–	–	IC50 [1]: 320 nM
c1ccc(CN2CCN(c3ncnc4c3[nH]c3ccccc34)CC2)cc1	–	9490	363	6080	> 25	> 25	> 25	30	60	–
COc1ccc(Nc2nc(-c3ccccc3)nc3ccccc23)cc1OC	–	–	–	–	–	–	–	–	–	IC50 [11]: 1190 nM
N#Cc1c2n(c3c(N4CCN(CCc5ccc(F)c(F)c5)CC4)nc(-c4ccncc4)nc13)CCCC2	105	–	–	–	–	–	–	–	–	IC50 [12]: 1310 nM
N#Cc1c2n(c3c(N4CCN(CCc5c[nH]c6ccccc56)CC4)ncnc13)CCCC2	–	5620	344	3410	> 25	25	> 25	–	–	IC50 [13]: 3410 nM
COc1cc2c(cc1OC)CN(CCn1c(-c3ccc(N(C)C)cc3)nc3ccc([N+](=O)[O-])cc3c1=O)CC2	600	–	–	–	–	–	–	–	–	IC50 [14]: 400 nM
c1ccc(CCN2CCN(c3ncnc4c3[nH]c3ccccc34)CC2)nc1	–	10700	345	11600	> 25	> 25	> 25	30	60	–
COc1ccc(C(=O)/C=C/c2ccc(OC)c(OC)c2)c(OC(=O)c2ccccc2OC)c1	2160	–	–	–	–	–	–	–	–	–
c1ccc(CCN2CCN(c3ncnc4c3[nH]c3ccccc34)CC2)cc1	–	1110	405	839	> 25	> 25	> 25	–	60	Emax (P-gp (ABCB1) [15]): 26%; Emax at 3 h (MRP1 [16]): 61%; Emax at 2 h (BCRP (ABCG2) [17]): 28%
O=C(c1ccco1)N1CCN(c2ncnc3c2[nH]c2ccccc23)CC1	–	–	169	6060	> 25	> 25	> 25	30	60	–
N#Cc1cn(Cc2ccccc2)c2c(NCCCc3ccccc3)ncnc12	14000	–	–	–	–	–	–	–	–	IC50 [1]: 790 nM; IC50 [13]: 20400 nM
c1ccc2c(c1)[nH]c1c(N3CCN(Cc4ccc5c(c4)OCO5)CC3)ncnc12	–	3920	717	7930	> 25	> 25	> 25	30	60	–
c1ccc2c(CCN3CCN(c4ncnc5c4[nH]c4ccccc45)CC3)c[nH]c2c1	–	3500	921	6210	> 25	> 25	> 25	30	60	–
c1ccc(C(c2ccccc2)N2CCN(c3ncnc4c3[nH]c3ccccc34)CC2)cc1	–	2330	409	1380	> 25	> 25	> 25	30	60	–
COc1ccc(/C=C/C(=O)c2ccccc2NC(=O)c2cnc3ccccc3c2)cc1OC	494	–	–	–	–	–	–	–	–	IC50 [18]: 573 nM
CCc1c2c(nc3ccc(O)cc13)-c1cc3c(c(=O)n1C2)COC(=O)[C@]3(O)CC [7-ETHYL-10-HYDROXYCAMPTOTHECIN]	–	–	–	–	–	–	–	–	–	GI50 [19]: 1710 nM; GI50 [20]: 86 nM

— ChEMBL document CHEMBL5260824, “9-Deazapurines as Broad-Spectrum Inhibitors of the ABC Transport Proteins P-Glycoprotein, Multidrug Resistance-Associated Protein 1, and Breast Cancer Resistance Protein” (J Med Chem, 2017)
